Activity calls are given as the source filed them. The calls are words filed in the database; no cut-off is given here.
Experiments:
[1] = biological target: Probable G-protein coupled receptor 34 (Mus musculus, UniProt Q9R1K6); experiment: (§1) Agonist activity at mouse GPR34 expressed in HEK293 cells co-transfected with AP-TGFalpha/Galphaq/i1 assessed as induction of ectodomain shedding of membrane bound AP-TGFalpha after 1 hr by p-NPP substrate based microplate reader analysis; assay type: cell-based
Chain of Probable G-protein coupled receptor 34 (Mus musculus, UniProt Q9R1K6) (Q9R1K6 whole entry, the tested form may be a part): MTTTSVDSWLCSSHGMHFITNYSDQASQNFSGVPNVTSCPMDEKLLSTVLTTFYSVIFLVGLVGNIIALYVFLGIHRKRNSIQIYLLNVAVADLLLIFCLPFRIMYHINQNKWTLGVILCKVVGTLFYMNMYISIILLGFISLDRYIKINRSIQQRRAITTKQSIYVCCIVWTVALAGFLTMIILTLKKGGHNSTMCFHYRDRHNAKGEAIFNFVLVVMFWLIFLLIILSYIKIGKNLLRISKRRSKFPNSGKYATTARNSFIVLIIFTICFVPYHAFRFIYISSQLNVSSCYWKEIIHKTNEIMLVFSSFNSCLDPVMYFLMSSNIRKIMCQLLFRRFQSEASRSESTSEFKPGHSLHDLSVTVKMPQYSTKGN
Method in brief: (§2)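 HEK293 cells transiently transfected with AP-TGFα, chimeric Gα and mouse GPR34 vectors, then treated with compound. Empty-vector cells (AP-TGFα plus chimeric Gα) served as background. Receptor-specific AP-TGFα release was taken after subtracting that background, and concentration-response curves gave EC50 and Emax. Mean and SEM of 3−8 independent experiments.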

[2] = biological target: Probable G-protein coupled receptor 34 (Mus musculus) (UniProt Q9R1K6); experiment: Agonist activity at mouse GPR34 expressed in HEK293 cells co-transfected with AP-TGFalpha/Galphaq/i1 assessed as induction of ectodomain shedding of membrane bound AP-TGFalpha after 1 hr by p-NPP substrate based microplate reader analysis relative to control; assay type: cell-based; method in brief: as §2
Chain of Probable G-protein coupled receptor 34 (Mus musculus) (Q9R1K6 whole entry, the tested form may be a part): as above

[3] = biological target: Probable G-protein coupled receptor 34 (Mus musculus) (UniProt Q9R1K6); experiment: Agonist activity at mouse GPR34 expressed in HEK293 cells co-transfected with AP-TGFalpha/Galphaq/i1 assessed as induction of ectodomain shedding of membrane bound AP-TGFalpha after 1 hr by p-NPP substrate based microplate reader analysis relative to positive control; assay type: cell-based; method in brief: as §2
[4] = biological target: Putative P2Y purinoceptor 10 (Mus musculus, UniProt Q8BFU7); experiment: Agonist activity at mouse P2Y10 expressed in HEK293 cells co-transfected with AP-TGFalpha/Galphaq/i1 assessed as induction of ectodomain shedding of membrane bound AP-TGFalpha after 1 hr by p-NPP substrate based microplate reader analysis; assay type: cell-based
Chain of Putative P2Y purinoceptor 10 (Q8BFU7 whole entry, the tested form may be a part): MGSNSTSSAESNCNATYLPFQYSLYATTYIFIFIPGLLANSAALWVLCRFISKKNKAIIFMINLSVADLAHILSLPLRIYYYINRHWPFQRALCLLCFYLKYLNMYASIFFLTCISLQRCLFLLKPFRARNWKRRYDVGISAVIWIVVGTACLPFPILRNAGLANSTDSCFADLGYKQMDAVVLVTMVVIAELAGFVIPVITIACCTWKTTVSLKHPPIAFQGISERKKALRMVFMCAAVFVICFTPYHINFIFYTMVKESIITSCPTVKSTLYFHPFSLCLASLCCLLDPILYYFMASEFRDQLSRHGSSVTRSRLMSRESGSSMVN
Method in brief: (§3)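 Run the same way as the GPR34 shedding assay, but with a mouse P2Y10 expression vector in HEK293 cells alongside AP-TGFα and chimeric Gα. Receptor-specific AP-TGFα release was found by subtracting the empty-vector background. EC50 and Emax came from concentration-response curves. Mean and SEM of 3−8 independent experiments.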

[5] = biological target: Putative P2Y purinoceptor 10 (Mus musculus) (UniProt Q8BFU7); experiment: Agonist activity at mouse P2Y10 expressed in HEK293 cells co-transfected with AP-TGFalpha/Galphaq/i1 assessed as induction of ectodomain shedding of membrane bound AP-TGFalpha after 1 hr by p-NPP substrate based microplate reader analysis relative to control; assay type: cell-based; method in brief: as §3
Chain of Putative P2Y purinoceptor 10 (Mus musculus) (Q8BFU7 whole entry, the tested form may be a part): as above

[6] = biological target: Putative P2Y purinoceptor 10 (Mus musculus) (UniProt Q8BFU7); experiment: Agonist activity at mouse P2Y10 expressed in HEK293 cells co-transfected with AP-TGFalpha/Galphaq/i1 assessed as induction of ectodomain shedding of membrane bound AP-TGFalpha after 1 hr by p-NPP substrate based microplate reader analysis relative to positive control; assay type: cell-based; details: filed as agonist; method in brief: as §3
[7] = biological target: Probable G-protein coupled receptor 34 (Mus musculus) (UniProt Q9R1K6); experiment: Agonist activity at mouse GPR34 expressed in HEK293 cells co-transfected with Galphaq/i1 assessed as increase in calcium influx by calcium 5 dye based FLIPR assay; assay type: functional, cell-based
Method in brief: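 Mouse GPR34-expressing HEK293 cells were monitored for calcium influx after compound was added at 100 nM or 10 nM. Each run was done in triplicate and reported as mean and S.D.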

[8] = biological target: Probable G-protein coupled receptor 34 (Homo sapiens, UniProt Q9UPC5); experiment: Agonist activity at human GPR34 expressed in HEK293 cells co-transfected with AP-TGFalpha/Galphaq/i1 assessed as induction of ectodomain shedding of membrane bound AP-TGFalpha after 1 hr by p-NPP substrate based microplate reader analysis; assay type: cell-based
Chain of Probable G-protein coupled receptor 34 (Homo sapiens, UniProt Q9UPC5) (Q9UPC5 whole entry, the tested form may be a part): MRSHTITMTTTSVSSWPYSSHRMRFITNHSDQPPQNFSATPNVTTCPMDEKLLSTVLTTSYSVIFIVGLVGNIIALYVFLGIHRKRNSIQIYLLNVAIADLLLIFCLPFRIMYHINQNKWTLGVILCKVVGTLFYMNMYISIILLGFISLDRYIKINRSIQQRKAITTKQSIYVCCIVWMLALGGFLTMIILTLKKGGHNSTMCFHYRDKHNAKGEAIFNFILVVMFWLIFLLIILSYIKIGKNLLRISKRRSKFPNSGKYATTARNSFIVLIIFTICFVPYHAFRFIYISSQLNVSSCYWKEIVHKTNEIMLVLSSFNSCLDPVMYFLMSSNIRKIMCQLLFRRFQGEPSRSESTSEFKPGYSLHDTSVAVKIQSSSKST

[9] = biological target: T1, G protein-coupled receptor 34a (Danio rerio, UniProt Q6XCC7); experiment: Agonist activity at zebrafish GPR34 type a expressed in HEK293 cells co-transfected with AP-TGFalpha/Galphaq/i1 assessed as induction of ectodomain shedding of membrane bound AP-TGFalpha after 1 hr by p-NPP substrate based microplate reader analysis; assay type: cell-based
T1 sequence (Q6XCC7 whole entry): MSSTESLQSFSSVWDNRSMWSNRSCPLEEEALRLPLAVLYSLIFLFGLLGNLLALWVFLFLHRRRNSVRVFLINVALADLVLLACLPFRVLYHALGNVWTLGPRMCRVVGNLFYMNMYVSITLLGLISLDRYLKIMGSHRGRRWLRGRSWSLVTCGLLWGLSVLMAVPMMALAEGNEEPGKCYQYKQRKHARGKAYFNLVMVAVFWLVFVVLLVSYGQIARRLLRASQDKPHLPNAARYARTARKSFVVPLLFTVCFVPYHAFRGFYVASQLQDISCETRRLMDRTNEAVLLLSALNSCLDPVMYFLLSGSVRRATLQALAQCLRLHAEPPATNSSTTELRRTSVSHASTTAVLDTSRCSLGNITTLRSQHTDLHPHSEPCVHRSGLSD

[10] = biological target: T2, G protein-coupled receptor 34a (Danio rerio) (UniProt Q6XCC7); experiment: Agonist activity at zebrafish GPR34 type a expressed in HEK293 cells co-transfected with AP-TGFalpha/Galphaq/i1 assessed as induction of ectodomain shedding of membrane bound AP-TGFalpha after 1 hr by p-NPP substrate based microplate reader analysis relative to control; assay type: cell-based
T2 sequence (whole entry): T1 sequence (Q6XCC7 whole entry)

[11] = biological target: T3, G protein-coupled receptor 34b (Danio rerio, UniProt B0S6P9); experiment: Agonist activity at zebrafish GPR34 type b expressed in HEK293 cells co-transfected with AP-TGFalpha/Galphaq/i1 assessed as induction of ectodomain shedding of membrane bound AP-TGFalpha after 1 hr by p-NPP substrate based microplate reader analysis; assay type: cell-based
T3 sequence (B0S6P9 whole entry): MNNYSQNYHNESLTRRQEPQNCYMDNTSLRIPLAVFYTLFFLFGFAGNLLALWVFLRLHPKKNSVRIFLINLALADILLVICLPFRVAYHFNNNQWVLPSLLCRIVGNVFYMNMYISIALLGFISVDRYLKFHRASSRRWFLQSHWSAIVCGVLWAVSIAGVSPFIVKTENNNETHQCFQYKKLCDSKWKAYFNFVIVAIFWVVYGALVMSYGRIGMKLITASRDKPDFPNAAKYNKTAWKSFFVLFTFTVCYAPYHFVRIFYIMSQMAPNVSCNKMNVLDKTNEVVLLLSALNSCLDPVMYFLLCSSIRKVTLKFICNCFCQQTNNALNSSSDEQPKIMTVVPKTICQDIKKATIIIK

[12] = biological target: T4, G protein-coupled receptor 34b (Danio rerio) (UniProt B0S6P9); experiment: Agonist activity at zebrafish GPR34 type b expressed in HEK293 cells co-transfected with AP-TGFalpha/Galphaq/i1 assessed as induction of ectodomain shedding of membrane bound AP-TGFalpha after 1 hr by p-NPP substrate based microplate reader analysis relative to control; assay type: cell-based
T4 sequence (whole entry): T3 sequence (B0S6P9 whole entry)

[13] = biological target: Probable G-protein coupled receptor 34 (Mus musculus) (UniProt Q9R1K6); experiment: as §1; assay type: cell-based; method in brief: as §2

EC50 ([1]; read-out: EC50) | Emax [2] | fold change (FC) ([3]; filed as agonist) | EC50 [4] | Emax [5] | fold change (FC) [6] | Activity ([7]; filed as agonist) | EC50 [8] | pEC50 [13] | EC50 ([1]; hek293) | fold change (FC) [3] | Activity [7] | Structure (SMILES) | EC50 [9] | Emax [10] | EC50 [11] | Emax [12]
0.00083 µM | 10.3% | 100 | 0.001 µM | 10.6% | 1.7 | Active | 0.00075 µM |  |  |  |  | CCCCCCCCCCCOc1ccccc1CCC(=O)O[C@@H]1CCOC[C@H]1OP(=O)(O)OC[C@H](N)C(=O)O | 0.51 µM | 14% | 0.012 µM | 25%
 | inactive |  | 0.012 µM | 11.1% | 0.14 |  |  | inactive | Not Active | inactive | inactive | CCCCCCCCCCCOc1ccccc1CCC(=O)O[C@H]1CCOC[C@@H]1OP(=O)(O)OC[C@H](N)C(=O)O |  |  |  | 

Structure (SMILES) | EC50 ([1]; read-out: EC50) | Emax [2] | fold change (FC) ([3]; filed as agonist) | EC50 [4] | Emax [5] | fold change (FC) [6] | Activity ([7]; filed as agonist) | EC50 [8] | pEC50 [13] | EC50 ([1]; hek293) | fold change (FC) [3] | Activity [7] | EC50 [9] | Emax [10] | EC50 [11] | Emax [12]
CCCCCCCC/C=C\CCCCCCCC(=O)OC[C@@H](O)COP(=O)(O)OC[C@H](N)C(=O)O |  |  |  | 0.02 µM | 13.6% |  |  |  |  |  |  |  | 0.13 µM | 22.1% | 0.0035 µM | 25.1%
